Active and inactive are the calls of the source. The rule behind the calls is not given here.
Columns and labels:
[1] = biological target: Hypoxia-inducible factor 1-alpha (Homo sapiens) (UniProt Q16665); assay: Inhibition of HIF1-alpha (unknown origin)
HCT-116 [2] = assay: Induction of apoptosis in human HCT116 cells assessed as PARP cleavage at 50 uM after 12 hrs by Western blot analysis; type: functional, cell-based
HCT-116 [3] = assay: Induction of apoptosis in human HCT116 cells assessed as necrotic cells at 50 uM preincubated for 12 hrs followed by TNF stimulation and measured after 24 hrs by Annexin-V/PI-staining based flow cytometric analysis (reference value: 3.6%); type: functional
HCT-116 [4] = assay: Induction of apoptosis in human HCT116 cells assessed as late apoptotic cells at 50 uM preincubated for 12 hrs followed by TNF stimulation and measured after 24 hrs by Annexin-V/PI-staining based flow cytometric analysis (reference value: 1.4%); type: functional
[5] = biological target: Hypoxia-inducible factor 1-alpha (Homo sapiens) (UniProt Q16665); assay: Inhibition of HIF1alpha transcriptional activity in hypoxia-induced human HCT116 cells co-transfected with luciferase reporter plasmid containing six copies of HREs and pRL-CMV plasmid by luciferase reporter gene assay; type: cell-based; settings: HCT-116
Procedure, shortened: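 HCT116 transiently co-transfected with pGL3-HRE-luciferase and pRL-CMV; after 24 h, incubated under hypoxia with graded concentrations; luciferase activity read; mean ± SD, three independent experiments.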

TGF-beta receptor type-1 = biological target: T1, TGF-beta receptor type-1 (Homo sapiens, UniProt P36897); assay: Inhibition of recombinant GST-tagged human ALK5 expressed in baculovirus infected Sf9 insect cells
T1 sequence (P36897 whole entry): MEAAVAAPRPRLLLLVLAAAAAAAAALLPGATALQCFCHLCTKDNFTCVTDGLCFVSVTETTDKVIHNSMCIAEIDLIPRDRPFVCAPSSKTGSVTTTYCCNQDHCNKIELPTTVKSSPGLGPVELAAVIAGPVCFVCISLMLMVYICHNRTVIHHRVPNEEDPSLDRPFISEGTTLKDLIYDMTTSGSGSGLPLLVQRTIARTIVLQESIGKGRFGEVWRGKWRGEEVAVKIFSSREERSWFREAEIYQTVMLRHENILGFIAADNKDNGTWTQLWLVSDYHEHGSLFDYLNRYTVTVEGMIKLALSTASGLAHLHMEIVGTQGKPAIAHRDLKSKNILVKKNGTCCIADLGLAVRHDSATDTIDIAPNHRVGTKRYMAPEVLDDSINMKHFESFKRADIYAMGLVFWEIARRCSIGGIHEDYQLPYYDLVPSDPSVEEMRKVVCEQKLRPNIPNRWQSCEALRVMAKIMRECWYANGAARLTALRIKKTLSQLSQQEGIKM
Procedure, shortened: (§1)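 IC50 determination against ALK5 (human GST-fusion, Sf9 baculovirus) and p38α (untagged human, E. coli); values averaged from three independent experiments run in triplicate.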

[6] = biological target: Mitogen-activated protein kinase 14 (Homo sapiens, UniProt Q16539); assay: Inhibition of recombinant human p38alpha expressed in Escherichia coli; procedure, shortened: as §1
HCT-116 [7] = assay: Induction of apoptosis in human HCT116 cells assessed as effect on cleaved caspase-3 expression at 50 uM preincubated for 12 hrs followed by TNF-stimulation and measured after 24 hrs by Western blot analysis; type: functional, cell-based
Procedure, shortened: (§2)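 HCT116 pretreated 12 h with 50 μM, then TNF (10 ng/mL) 24 h; whole cell extracts blotted for cleaved caspase-8, cleaved caspase-3, cleaved PARP, tubulin.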

HUVEC = assay: Inhibition of TNF-induced cell migration in HUVEC at 50 uM after 24 hrs by scratch wound healing assay; type: functional, cell-based; settings: Homo sapiens
Procedure, shortened: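 HUVEC scratch assay: cells pretreated with graded concentrations, with or without TNF (10 ng/mL); uncovered area photographed at 24 h.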

HCT-116 [8] = assay: Inhibition of TNFalpha-induced HIF1alpha expression in human HCT116 cells at 10 to 50 uM by Western blot analysis; type: functional, cell-based
Procedure, shortened: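 HCT116 exposed to TNF 10 ng/mL for 24 h with graded concentrations; total protein blotted for HIF-1α, Topo-I reprobe as loading control.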

HCT-116 [9] = assay: Inhibition of hypoxia-induced HIF1alpha protein expression in human HCT116 cells incubated for 12 hrs under hypoxic condition by Western blot analysis; type: functional, cell-based
Procedure, shortened: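 HCT116 held under normoxia or hypoxia 12 h with graded concentrations; nuclear extracts probed for HIF-1α by Western blot, Topo-I as loading control.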

HCT-116 [10] = assay: Induction of apoptosis in human HCT116 cells assessed as effect on cleaved caspase 3 expression at 50 uM after 12 hrs by Western blot analysis; type: functional, cell-based
HCT-116 [11] = assay: Induction of apoptosis in human HCT116 cells assessed as early apoptotic cells at 50 uM preincubated for 12 hrs followed by TNF stimulation and measured after 24 hrs by Annexin-V/PI-staining based flow cytometric analysis (reference value: 2.8%); type: functional
HCT-116 [12] = assay: Inhibition of colony formation in TNF-induced human HCT116 cells pretreated with compound for 12 hrs before TNF stimulation for 30 mins and followed by replacement of fresh medium incubated for 10 days by crystal violet staining based analysis; type: functional, cell-based
Procedure, shortened: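 HCT116 treated 12 h (10, 30, 50 μM), then TNF 10 ng/ml 30 min; medium replaced, growth continued 10 days; crystal violet staining; mean ± SD of three independent experiments.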

HCT-116 [13] = assay: Induction of apoptosis in human HCT116 cells assessed as viable cells at 50 uM preincubated for 12 hrs followed by TNF stimulation and measured after 24 hrs by Annexin-V/PI-staining based flow cytometric analysis (reference value: 92.4%); type: functional; settings: read-out: Activity
HCT-116 [14] = assay: Induction of apoptosis in human HCT116 cells assessed as effect on cleaved caspase 8 expression at 50 uM preincubated for 12 hrs followed by TNF-stimulation and measured after 24 hrs by Western blot analysis; type: functional, cell-based; procedure, shortened: as §2
HCT-116 [15] = assay: Down regulation of TNF-induced ICAM-1 mRNA expression in human HCT116 cells at 50 uM pretreated for 12 hrs followed by TNF stimulation and measured after 12 hrs by Western blot analysis; type: functional, cell-based; settings: in the assay text read “RT-PCR analysis” for “Western blot analysis”
Procedure, shortened: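 HCT116 preincubated 12 h with graded concentrations, then TNF 10 ng/mL for a further 12 h; ICAM-1, VEGF, MMP-9 transcripts measured by RT-PCR, GAPDH for equal RNA loading.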

HCT-116 [16] = assay: Induction of apoptosis in human HCT116 cells assessed as early apoptotic cells at 50 uM after 12 hrs by Annexin-V/PI-staining based flow cytometric analysis (reference value: 1%); type: functional
HCT-116 [17] = assay: Down regulation of TNF-induced ICAM-1 protein expression in human HCT116 cells at 50 uM pretreated for 12 hrs followed by TNF stimulation and measured after 24 hrs by Western blot analysis; type: functional, cell-based
Procedure, shortened: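 HCT116 pretreated 12 h with 50 μM, then TNF (10 ng/mL) 24 h; whole cell extracts immunoblotted for ICAM-1, MMP-9, VEGF with tubulin as loading reference.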

HCT-116 [18] = assay: Induction of apoptosis in human HCT116 cells assessed as necrotic cells at 50 uM after 12 hrs by Annexin-V/PI-staining based flow cytometric analysis (reference value: 3.5%); type: functional
HCT-116 [19] = assay: Induction of apoptosis in human HCT116 cells assessed as late apoptotic cells at 50 uM after 12 hrs by Annexin-V/PI-staining based flow cytometric analysis (reference value: 0.2%); type: functional
HCT-116 [20] = assay: Induction of apoptosis in human HCT116 cells assessed as effect on cleaved caspase 8 expression at 50 uM after 12 hrs by Western blot analysis; type: functional, cell-based

Hypoxia-inducible factor 1-alpha (Homo sapiens), sequence (Q16665 whole entry, looked up): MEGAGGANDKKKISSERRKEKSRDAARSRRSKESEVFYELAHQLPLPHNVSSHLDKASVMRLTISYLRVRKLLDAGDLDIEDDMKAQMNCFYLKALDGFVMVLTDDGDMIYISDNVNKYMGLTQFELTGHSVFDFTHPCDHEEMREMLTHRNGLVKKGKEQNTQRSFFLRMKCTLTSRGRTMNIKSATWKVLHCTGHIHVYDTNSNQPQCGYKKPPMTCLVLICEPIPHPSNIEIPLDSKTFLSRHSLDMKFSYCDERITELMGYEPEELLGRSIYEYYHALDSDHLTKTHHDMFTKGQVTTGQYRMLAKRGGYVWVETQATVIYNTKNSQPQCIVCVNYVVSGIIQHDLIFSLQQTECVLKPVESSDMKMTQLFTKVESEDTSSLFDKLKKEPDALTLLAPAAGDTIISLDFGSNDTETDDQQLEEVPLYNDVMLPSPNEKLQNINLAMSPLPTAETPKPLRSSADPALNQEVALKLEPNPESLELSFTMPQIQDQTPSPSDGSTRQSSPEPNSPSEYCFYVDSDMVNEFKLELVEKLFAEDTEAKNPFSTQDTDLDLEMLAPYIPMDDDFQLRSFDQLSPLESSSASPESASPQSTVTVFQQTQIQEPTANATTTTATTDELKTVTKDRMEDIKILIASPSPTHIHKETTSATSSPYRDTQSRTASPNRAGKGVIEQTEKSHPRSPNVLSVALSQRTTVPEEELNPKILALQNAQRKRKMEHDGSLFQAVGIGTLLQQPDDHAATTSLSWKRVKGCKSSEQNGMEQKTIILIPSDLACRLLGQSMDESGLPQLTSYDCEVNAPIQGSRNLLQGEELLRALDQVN
Mitogen-activated protein kinase 14, sequence (Q16539 whole entry): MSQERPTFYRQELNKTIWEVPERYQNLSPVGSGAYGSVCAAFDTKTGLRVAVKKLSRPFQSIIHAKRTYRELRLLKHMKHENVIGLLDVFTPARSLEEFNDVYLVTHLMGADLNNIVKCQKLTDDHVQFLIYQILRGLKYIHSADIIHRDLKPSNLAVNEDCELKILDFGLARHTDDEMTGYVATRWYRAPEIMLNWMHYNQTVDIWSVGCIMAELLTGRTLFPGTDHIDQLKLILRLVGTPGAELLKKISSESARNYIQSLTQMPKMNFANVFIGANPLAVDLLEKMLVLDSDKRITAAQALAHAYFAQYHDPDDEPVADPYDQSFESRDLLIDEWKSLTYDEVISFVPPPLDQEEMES

Cc1cccc(-c2nn(CC(=S)Nc3cccc(C#N)c3)cc2-c2ccnc3ccccc23)n1
inhibition [1]: Active | Activity (HCT-116 [2]): Active | Activity (HCT-116 [3]): 5.4% | Activity (HCT-116 [4]): 3.6% | inhibition [5]: Dose-dependent effect | IC50 (TGF-beta receptor type-1): 69 nM | IC50 [6]: 104 nM | Activity (HCT-116 [7]): Active | inhibition (HUVEC): Active | inhibition (HCT-116 [8]): Active | inhibition (HCT-116 [9]): Dose-dependent effect | Activity (HCT-116 [10]): Active | Activity (HCT-116 [11]): 4.4% | inhibition (HCT-116 [12]): Dose-dependent effect | viability at 50 µM (HCT-116 [13]): 86.8% | Activity (HCT-116 [14]): Active | Activity (HCT-116 [15]): Active | Activity (HCT-116 [16]): 3.1% | Activity (HCT-116 [17]): Active | Activity (HCT-116 [18]): 8.5% | Activity (HCT-116 [19]): 3.2% | Activity (HCT-116 [20]): Active
